Screening data deposited in PubChem by several laboratories.
hERG rescue – shields human hERG channel from block by proarrhythmic agents; Q12809; CHO-hERG, FluxOR thallium flux, dofetilide IC70 present; activation (rescue from dofetilide block), less the hit threshold, % at 10 µM; hit rate 0.51% among 310,000; AID 1511;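 active means activation above the mean of controls blocked by dofetilide plus 5 SD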;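 further: thallium influx through hERG after potassium depolarization seen as dye fluorescence rise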
KCNQ1 act – potentiators or activators of human KCNQ1 potassium channel. P51787. CHO-K1 KCNQ1, thallium flux FluxOR fluorescence; hits give high values. hit rate 0.35% among 310,000. B-score at 10 µM;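 active means fluorescence ratio B-score, a plate-corrected score, at least three library SD, with initial intensity B-score within 5 SD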
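Schedule – 37 °C overnight plating, 90-min dark dye load, 20-min compound pretreatment · System – stable KCNQ1 CHO-K1 line · Probe or stimulus – thallium- and potassium-containing depolarizing buffer · Measured by – kinetic FluxOR fluorescence, 10 s baseline plus 110 s post-stimulus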
PHOSPHO1 inh – inhibitors of human PHOSPHO1 phosphatase; hit rate 1.1% among 290,000; Q8TCT1; AID 1565; recombinant PHOSPHO1, absorbance phosphatase assay; inhibition, % at 13.3 µM; in the data active means inhibition above about 60%
KCNQ1 block – inhibitors of human KCNQ1 potassium channel. B-score at 10 µM. P51787. hit rate 1.3% among 310,000. AID 2642. CHO-K1 KCNQ1, FluxOR thallium flux fluorescence; hits give high values;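 active means compounds whose thallium flux B-score, printed positive for inhibition, exceeds three library SD while starting fluorescence stays within three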;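 further: channel opened by potassium depolarization with thallium stimulus after 20 min compound exposure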
KCNK9 block – human KCNK9 channel inhibition. Q9NPC2. B-score at 10 µM. HEK293 KCNK9, FluxOR thallium flux fluorescence; hits give low values. hit rate 1.2% among 310,000;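 active means ratio B-score over 3 SD below the library mean, with starting fluorescence within 5 SD of its mean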;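 further: negative B-score means less thallium flux so channel inhibition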
KCNK3 block – human KCNK3 channel inhibition, primary screen; AID 602410; B-score at 10 µM; O14649; hit rate 0.84% among 340,000; CHO-KCNK3 thallium flux, FluxOR fluorescence; hits give low values;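 active means B-score under library mean minus 4 SD, starting fluorescence ratio at most library mean plus 5 SD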;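 further: more negative B-score means stronger inhibition of thallium flux through KCNK3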
* hit, by the source's call; i = inactive; x = no result shown. Most compounds without a hit are left out; they make up all but 4% or so of the library.

SMILES | hERG rescue | KCNQ1 act | PHOSPHO1 inh | KCNQ1 block | KCNK9 block | KCNK3 block
Cc1ccc(-c2nnc(CSc3nnc(COc4ccccc4)n3-c3ccc(C)cc3)o2)cc1 | -21.2 | i | 22.0 | 6* | i | i
O=C(NC1CCCCC1)C(Cc1ccccc1)NS(=O)(=O)c1cccs1 (centres undefined) | 7.9* | i | 13.8 | i | i | i
Cc1[nH]c2ccccc2c1/C=C/c1nc2ccccc2c(=O)[nH]1 | -9.7 | i | 17.7 | i | i | i
COc1ccc(S(=O)(=O)N2CCNCC2)cc1 | 6.5* | i | 34.3 | i | i | i
O=C(NN(CC(O)COc1ccccc1)CC(O)COc1ccccc1)c1ccccc1 (centres undefined) | -12.6 | i | -32.7 | i | i | i
COc1ccccc1C(=O)NNC(=O)C(=O)NC1CCCCC1 | 20.8* | 20* | 14.3 | i | i | i
CCOC(=O)c1c(C)nc2c(c1-c1ccc(OC)c(OC)c1)C(=O)c1ccccc1-2 | -5.0 | i | 10.2 | i | i | i
CCn1c2ccccc2c2cc(NC(=O)COc3ccc(OC)cc3)ccc21 | -15.2 | i | 31.7 | i | i | i
CC(C)NC(=O)[C@@H]1CSC2c3ccccc3C(=O)N21 (some centres undefined) | -9.4 | i | 9.7 | i | i | i
C/C(=N\Nc1nc(C)cc(C)n1)c1ccc(N2CCOCC2)cc1 | 6.0* | i | -32.9 | i | i | i
Cc1sc2nc(SCC(=O)N(C)Cc3ccccc3)n(-c3ccccc3)c(=O)c2c1C | -9.7 | i | 0.9 | i | i | -8.72*
O=C(Nc1cc([N+](=O)[O-])ccc1O)c1cccc([N+](=O)[O-])c1 | -9.1 | i | 25.3 | 7* | i | i
COc1ccc(NC(=O)c2cccc(NC(=O)c3ccccc3)c2)c(OC)c1 | 0.0 | i | x | i | i | i
CCc1cc2c(=O)n(CC(=O)NC3CCCCC3)cnc2s1 | -7.4 | i | 32.8 | i | i | i
COc1cccc(CC2CC(=O)N(c3ccc4c(C)cc(=O)oc4c3)C2=O)c1 (centres undefined) | -11.7 | i | 60.9* | i | i | i
O=C(COC(=O)c1cc(Cl)ccc1[N+](=O)[O-])NCc1ccc(Cl)cc1Cl | -9.9 | i | 12.6 | i | -7.3* | i
Cc1ccc(C)c(NC(=O)CN2C(=O)c3ccccc3C2=O)c1 | -3.8 | i | x | i | i | i
Cc1ccc(S(=O)(=O)N(C)C)cc1NC(=O)COC(=O)COc1ccccc1[N+](=O)[O-] | -13.3 | i | 32.1 | i | i | i
CN(c1ccccc1)S(=O)(=O)c1ccc(Cl)c(C(=O)Nc2nc3ccccc3[nH]2)c1 | -5.8 | i | -10.5 | i | -7.09* | i
CCOc1ccc2nc(/N=C/c3c(C)[nH]n(-c4ccc(C)cc4)c3=O)sc2c1 | 70.7* | 40* | 5.7 | i | i | i
CCC(=O)c1ccc(OCC(=O)OCC(=O)Nc2cccc(S(=O)(=O)N3CCCC3)c2)cc1 | x | x | x | x | x | i
Cc1cccc(OCCn2nc(C(=O)O)c3ccccc3c2=O)c1 | -3.4 | i | 6.4 | i | i | i
O=[N+]([O-])c1ccc(/C=C/C2=NN(c3ccccc3)C(c3ccco3)C2)o1 (centres undefined) | -10.4 | i | -39.3 | i | i | -9.67*
CC1Nc2nc(NC(=O)C(C)(C)C)[nH]c(=O)c2N(C)C1C (centres undefined) | -6.2 | i | 2.4 | i | i | i
CCOC(=O)c1ccccc1NC(=O)CSc1nc2ccccc2c(=O)n1CCCN1CCOCC1 | x | x | x | x | x | -11.2*
SMILES | hERG rescue | KCNQ1 act | PHOSPHO1 inh | KCNQ1 block | KCNK9 block | KCNK3 block
CCCC(C)C(=O)Nc1nc(C)c(-c2csc(Nc3ccccc3OC)n2)s1 (centres undefined) | -10.4 | i | 74.3* | i | -6.91* | i
CCOCC(=O)Nc1nnc(COc2ccc(Cl)cc2)s1 | -14.5 | i | 95.3* | i | i | i
Cc1cccc2cc(C3CC(c4cccs4)=NN3S(C)(=O)=O)c(Cl)nc12 (centres undefined) | -6.2 | i | 14.7 | i | i | i
CC(Cc1cccs1)NC(=O)Nc1ccc(F)cc1 (centres undefined) | -12.1 | i | 16.0 | i | -6.62* | i
Cc1ccc(-n2nnnc2/C=C\Nc2cc(C)on2)cc1 | -3.7 | i | -10.5 | i | i | i
Cc1ccc(NS(=O)(=O)c2cc([N+](=O)[O-])ccc2NNC(=S)Nc2cccc(Cl)c2)c(C)c1 | -16.6 | i | -76.5 | 6* | i | i
COc1ccc(Nc2nc3ccccc3nc2-n2nc(C)cc2C)cc1 | -7.6 | i | 11.3 | i | -7.17* | i
Cc1c(Br)cccc1NC(=O)c1sccc1-n1cccc1 | 2.6 | i | -2.7 | i | i | i
CCOC(=O)c1sc2ccccc2c1OC(=O)c1ccccc1OC | -1.9 | i | -8.9 | i | i | i
O=C(c1ccco1)N1CCC(c2nc3c(nnn3Cc3c(Cl)cccc3Cl)c(=O)[nH]2)CC1 | -4.6 | i | 10.3 | i | i | i
O=S(=O)(c1cccs1)N1CCN(CCc2ccccc2)CC1 | -3.2 | i | x | i | i | i
Cc1ccc(C(=O)N(Cc2nc(-c3ccc(C)cc3)no2)C(C)C)cc1 | -5.8 | i | -16.3 | i | i | i
Clc1ccccc1C1CC(c2ccccc2)=Nc2ccccc2N1 (centres undefined) | -14.5 | i | 23.1 | 6* | i | i
COc1ccccc1N1CCN(C(=O)CCSCc2ccccc2F)CC1 | -24.2 | i | -2.7 | i | i | i
COC(=O)C1=C(C)N(Cc2ccccc2)C(=O)/C1=C\c1ccco1 | -5.6 | i | 15.7 | i | i | i
COc1ccccc1/C=N/n1c(C)nnc1-n1nc(C)cc1C | 0.0 | i | -2.0 | i | i | i
O=C1CC(Sc2nnc(-c3ccccc3O)o2)C(=O)N1c1ccccc1 (centres undefined) | -18.1 | i | 95.3* | i | i | i
Clc1ccc(CSc2nnc(CNc3cccc(Cl)c3)o2)cc1 | -7.4 | i | -15.3 | 6* | i | i
COc1ccccc1C(=O)O/N=C(\c1ccccc1)c1ccncc1 | -10.3 | i | 20.4 | i | i | i
COc1ccc2c(C)c(CC(=O)N3CCN(C(=O)C4COc5ccccc5O4)CC3)c(=O)oc2c1 (centres undefined) | -16.5 | i | 63.6* | i | i | i
Cc1ccc(-n2nnc3c(=O)n(CC(=O)N4CCC(C)CC4)cnc32)cc1 | -7.5 | i | 4.6 | i | i | i
COc1ccc(-c2[nH]ncc2CN(CC2CCC(=O)N2)C(C)C)cc1F (centres undefined) | -9.5 | i | 16.8 | i | i | i
COc1cccc(C=Nc2ccc3c(c2)CCC3)c1O | -5.5 | i | 31.0 | i | i | i
COC(=O)CSc1nc2nc(C)c(Br)cc2[nH]1 | -7.5 | i | 73.3* | i | i | i
